Results from ChEMBL document CHEMBL4229499, “Development of novel silanol-based human pregnane X receptor (PXR) agonists with improved receptor selectivity” (Bioorg Med Chem, 2018).

Columns and labels:
[1] = Octanol/water partition co-efficient, log P of the compound by HPLC method; format: physicochemical
[2] = target: T1, Nuclear receptor subfamily 1 group I member 2 (Homo sapiens, UniProt O75469); test: Agonist activity at VP16-fused human PXR expressed in HEK293 cells after 24 hrs by luciferase reporter gene assay; format: cell-based
T1 sequence (O75469 whole entry): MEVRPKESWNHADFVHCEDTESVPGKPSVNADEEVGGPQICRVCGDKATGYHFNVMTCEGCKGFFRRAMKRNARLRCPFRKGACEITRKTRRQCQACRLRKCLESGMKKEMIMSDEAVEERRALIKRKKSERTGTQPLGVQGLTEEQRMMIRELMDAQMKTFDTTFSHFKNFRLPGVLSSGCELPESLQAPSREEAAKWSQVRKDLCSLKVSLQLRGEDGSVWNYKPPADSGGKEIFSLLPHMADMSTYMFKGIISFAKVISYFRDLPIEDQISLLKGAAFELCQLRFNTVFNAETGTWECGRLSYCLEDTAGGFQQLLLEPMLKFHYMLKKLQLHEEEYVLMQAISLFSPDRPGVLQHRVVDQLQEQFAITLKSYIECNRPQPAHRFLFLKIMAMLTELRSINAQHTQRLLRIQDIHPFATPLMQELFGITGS
Summary of the method: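 HEK293 cells grown in DMEM with 5% FBS and penicillin/streptomycin at 37 °C, 5% CO₂. Seeded at 20% confluence 24 h before calcium-phosphate co-transfection with 150 ng receptor expression plasmid (PXR as a VP16 fusion), 500 ng luciferase reporter and 10 ng β-gal vector. Luciferase was normalized to β-galactosidase, in triplicate transfections.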

[3] = target: T2, Nuclear receptor ROR-alpha (Homo sapiens, UniProt P35398); test: Inhibition of human RORalpha1 expressed in HEK293 cells after 24 hrs by luciferase reporter gene assay; format: cell-based
T2 sequence (P35398 whole entry): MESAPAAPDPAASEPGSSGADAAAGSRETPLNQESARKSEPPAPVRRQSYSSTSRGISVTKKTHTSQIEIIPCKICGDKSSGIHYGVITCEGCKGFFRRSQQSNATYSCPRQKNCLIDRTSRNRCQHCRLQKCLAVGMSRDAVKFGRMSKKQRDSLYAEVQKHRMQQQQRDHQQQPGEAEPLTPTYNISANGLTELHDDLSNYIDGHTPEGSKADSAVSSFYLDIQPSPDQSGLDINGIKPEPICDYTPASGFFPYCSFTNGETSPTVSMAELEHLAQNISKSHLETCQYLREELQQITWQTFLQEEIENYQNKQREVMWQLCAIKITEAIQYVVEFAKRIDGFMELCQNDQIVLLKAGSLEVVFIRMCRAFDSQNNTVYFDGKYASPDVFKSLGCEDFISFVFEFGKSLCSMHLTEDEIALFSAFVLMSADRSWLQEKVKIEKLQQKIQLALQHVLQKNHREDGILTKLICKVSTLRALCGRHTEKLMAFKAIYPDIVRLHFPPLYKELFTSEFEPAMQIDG

[4] = target: T3, Nuclear receptor ROR-gamma (Homo sapiens, UniProt P51449); test: Inhibition of human RORgamma1 expressed in HEK293 cells after 24 hrs by luciferase reporter gene assay; format: cell-based
T3 sequence (P51449 whole entry): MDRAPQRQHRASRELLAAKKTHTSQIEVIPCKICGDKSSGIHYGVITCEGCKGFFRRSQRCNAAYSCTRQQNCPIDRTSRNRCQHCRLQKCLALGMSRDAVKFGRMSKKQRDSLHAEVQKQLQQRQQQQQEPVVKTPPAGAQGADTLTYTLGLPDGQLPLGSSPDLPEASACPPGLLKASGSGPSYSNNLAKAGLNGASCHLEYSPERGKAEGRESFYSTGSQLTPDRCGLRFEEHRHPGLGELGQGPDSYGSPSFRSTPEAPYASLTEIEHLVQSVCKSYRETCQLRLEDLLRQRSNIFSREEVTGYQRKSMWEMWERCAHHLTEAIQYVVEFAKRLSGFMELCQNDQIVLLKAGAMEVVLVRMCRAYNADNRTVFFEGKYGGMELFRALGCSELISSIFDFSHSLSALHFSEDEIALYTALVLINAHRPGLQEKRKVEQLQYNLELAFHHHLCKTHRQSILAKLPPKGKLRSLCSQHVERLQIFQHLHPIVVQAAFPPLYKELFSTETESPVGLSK

[5] = target: T4, Nuclear receptor ROR-alpha (Homo sapiens) (UniProt P35398); test: Agonist activity at human RORalpha1 expressed in HEK293 cells after 24 hrs by luciferase reporter gene assay; format: cell-based
T4 sequence (whole entry): T2 sequence (P35398 whole entry)

[6] = target: T5, Nuclear receptor ROR-gamma (Homo sapiens) (UniProt P51449); test: Agonist activity at human RORgamma1 expressed in HEK293 cells after 24 hrs by luciferase reporter gene assay; format: cell-based
T5 sequence (whole entry): T3 sequence (P51449 whole entry)

logP [1] | EC50 ([2]; read-out: EC50) [µM] | IC50 ([3]; read-out: IC50) [µM] | IC50 ([4]; read-out: IC50) [µM] | EC50 ([2]; hek293) | IC50 ([3]; hek293) | IC50 ([4]; hek293) | Activity [5] [%] | Activity [6] [%] | Compound
3.2 | 1.9 | > 30 | > 30 | – | – | – | – | – | CCN(c1ccc([Si](C)(C)O)cc1)S(=O)(=O)c1ccccc1
2.9 | 3.4 | – | – | – | – | – | 53 | 54 | CN(c1ccc([Si](C)(C)O)cc1)S(=O)(=O)c1ccccc1
2.81 | 4.2 | – | – | – | Not Active | Not Active | – | – | COCCN(c1ccc([Si](C)(C)O)cc1)S(=O)(=O)c1ccccc1
4.05 | 6.5 | > 30 | > 30 | – | – | – | – | – | CCCCN(c1ccc([Si](C)(C)O)cc1)S(=O)(=O)c1ccccc1
– | 0.63 | > 30 | 11 | – | – | – | – | – | C[Si](C)(O)c1ccc(N(CC(F)(F)F)S(=O)(=O)c2ccccc2)cc1
2.35 | – | – | > 30 | Not Active | Not Active | – | – | – | COC(=O)CN(c1ccc(C(C)(C)O)cc1)S(=O)(=O)c1ccccc1
2.79 | 1.4 | – | – | – | Not Active | Not Active | – | – | COC(=O)CN(c1ccc([Si](C)(C)O)cc1)S(=O)(=O)c1ccccc1
3.92 | 3.2 | > 30 | > 30 | – | – | – | – | – | C[Si](C)(O)c1ccc(N(Cc2ccccc2)S(=O)(=O)c2ccccc2)cc1
2.22 | 2.4 | – | – | – | Not Active | Not Active | – | – | C[Si](C)(O)c1ccc(NS(=O)(=O)c2ccccc2)cc1
– | – | – | > 30 | Not Active | Not Active | – | – | – | CC(C)(O)c1ccc(N(CC(F)(F)F)S(=O)(=O)c2ccccc2)cc1
4.32 | 14 | > 30 | > 30 | – | – | – | – | – | C[Si](C)(O)c1ccc(N(CCc2ccccc2)S(=O)(=O)c2ccccc2)cc1

Compound | logP [1] | EC50 ([2]; read-out: EC50) [µM] | IC50 ([3]; read-out: IC50) [µM] | IC50 ([4]; read-out: IC50) [µM] | EC50 ([2]; hek293) | IC50 ([3]; hek293) | IC50 ([4]; hek293) | Activity [5] [%] | Activity [6] [%]
O=C(O)c1ccc(N(CC(F)(F)F)S(=O)(=O)c2ccccc2)cc1 | – | – | – | – | Not Active | Not Active | Not Active | – | –
